Published values gathered from unrelated publications.
Each line is one published result; the experiments were not run side by side. In brackets after ≈: the same amount, converted by molar mass.
Organism: Staphylococcus aureus

SMILES	test	test system	conditions	quantity	result
O=[N+]([O-])c1ccc(-c2nc3ccccc3[nH]2)cc1	microbial growth, broth dilution	ATCC43300 MRSA	drug-resistant strain	MIC	256 µg/mL (≈ 1070 µM)
COC(=O)c1cc(-c2cccc(NC(=S)Nc3ccc(F)cc3F)c2)on1	microbial growth, broth dilution	ATCC29213		MIC	> 64 µg/mL
CC1(C)CC[C@]2(C(=O)O)CC[C@]3(C)C(=CC[C@@H]4[C@@]5(C)CC[C@H](O)C(C)(C)[C@@H]5CC[C@]43C)[C@@H]2C1	microbial growth	USA300		MIC	256 µg/mL (≈ 561 µM)
CN[C@H](CC(C)C)C(=O)N[C@H]1C(=O)N[C@@H](CC(N)=O)C(=O)N[C@H]2C(=O)N[C@H]3C(=O)N[C@H](C(=O)N[C@H](C(=O)O)c4cc(O)cc(O)c4-c4cc3ccc4O)[C@H](O)c3ccc(c(Cl)c3)Oc3cc2cc(c3O[C@@H]2O[C@H](CO)[C@@H](O)[C@H](O)[C@H]2O[C@H]2C[C@](C)(N)[C@H](O)[C@H](C)O2)Oc2ccc(cc2Cl)[C@H]1O	microbial killing, broth dilution	ATCC6538		MBC	2 µM
O=C(O)c1cn(C2CC2)c2cc(N3CCNCC3)c(F)cc2c1=O	microbial killing			MBC	0.019 µg/mL
CC(=O)Oc1cccc2c1[nH]c1c(C3=C[C@@]4(OC(C)=O)CC/C=C\CCCCN5CC[C@@H]3[C@]3(C[C@@H]6/C=C\CCCCN6[C@H]34)C5)nccc12	microbial killing	MRSA	drug-resistant strain	MFC	> 20 µg/mL
COc1ccccc1Nc1cccc2nccnc12	microbial growth	RN4220		EC50	20 µM
CCOc1ccc(-c2nc3ccccc3n2Cc2ccccc2)cc1	microbial growth, broth dilution	ATCC43300 MRSA	drug-resistant strain	MIC	64 µg/mL (≈ 195 µM)
COC(=O)c1cc(-c2cccc(NC(=S)Nc3ccc(C)cc3)c2)on1	microbial growth, broth dilution	ATCC29213		MIC	> 64 µg/mL
Cc1c(NN=C(C#N)C2=NC(=O)CS2)c(=O)n(-c2ccccc2)n1C	microbial killing, broth dilution			MBC	1 µg/mL
CC1(c2ccccc2O)Nn2c(nc(-c3ccc(Cl)cc3)c(C#N)c2=O)N1C(Cc1c[nH]c2ccccc12)C(=O)O (centres unmarked)	microbial killing		drug-resistant strain	MBC	100 µg/mL
COC(=O)c1cc(-c2cccc(NC(=O)Nc3cccc(F)c3)c2)on1	microbial growth, broth dilution	ATCC29213		MIC	> 64 µg/mL
C=CCn1c(-c2ccc(Cl)c(Cl)c2)nc2ccccc21	microbial growth, broth dilution	ATCC43300 MRSA	drug-resistant strain	MIC	64 µg/mL (≈ 211 µM)
COC(=O)c1cc(-c2cccc(NC(=O)Nc3ccccc3F)c2)on1	microbial growth, broth dilution	ATCC29213		MIC	> 64 µg/mL
CCOc1cc(-c2nc3ccccc3[nH]2)ccc1O	microbial growth, broth dilution	ATCC43300 MRSA	drug-resistant strain	MIC	256 µg/mL (≈ 1010 µM)
CC1(C)S[C@@H]2[C@H](NC(=O)[C@H](N)c3ccccc3)C(=O)N2[C@H]1C(=O)O	microbial growth, well diffusion	ATCC25923	60000 µg/mL	inhibition zone	35 mm
COC(=O)c1cc(-c2cccc(NC(=O)Nc3ccc(F)cc3)c2)on1	microbial growth, broth dilution	ATCC29213		MIC	> 64 µg/mL
CSc1ccc(-c2nc3ccc(C)cc3[nH]2)cc1	microbial growth, broth dilution	ATCC43300 MRSA	drug-resistant strain	MIC	32 µg/mL (≈ 126 µM)
COC(=O)c1cc(-c2cccc(NC(=O)Nc3ccc(C(F)(F)F)cc3)c2)on1	microbial growth, broth dilution	ATCC29213		MIC	8 to 16 µg/mL (≈ 19.7 to 39.5 µM)
C=CCn1c(-c2ccc(Cl)cc2)nc2ccccc21	microbial growth, broth dilution	ATCC43300 MRSA	drug-resistant strain	MIC	128 µg/mL (≈ 476 µM)
